Measured values pooled from the literature.
Protocols differ between the studies behind these lines.
Target: Angiopoietin-1 receptor (TEK, Homo sapiens, UniProt Q02763)

| SMILES | read-out | method | concentration | remaining binding |
| --- | --- | --- | --- | --- |
| O=C(c1ccc(Nc2ncc(Cl)c(-c3cc4ccccc4s3)n2)cc1)N1CCC(N2CCCC2)CC1 | binding | competition with immobilised ligand | 1 µM | 19% |
| c1cncc(-c2cccc(Nc3nccc(NC4CCCCC4)n3)c2)c1 | binding | competition with immobilised ligand | 10 µM | 38% |
| CC(C)(C)c1ccc(-c2nc(CBr)nn2-c2cccc(O)c2)cc1 | cell-free assay | competition with immobilised ligand | 10 µM | 99% |
| CN(C)C(=O)Cn1cc(-c2nc(C3(c4ccc(-c5cnc(N)nc5)cc4)CC3)no2)cn1 | cell-free assay | competition with immobilised ligand | 1 µM | 88% |
| CNC(=O)[C@@H]1CC[C@@H](n2c(-c3ccc4cnccc4c3)nc3ccc(C(=O)NCc4cccc(C(N)=O)c4)cc32)C1 | binding | competition with immobilised ligand | 1 µM | 100% |
| Cc1cnn2ncc(-c3ccnc(N(C)C)n3)c2c1 | binding | – | 1 µM | 100% |
| O=C(NCC1CCOCC1)c1n[nH]cc1NC(=O)c1c(F)cccc1F | binding | competition with immobilised ligand | 1 µM | 100% |
| C[C@@H]1CN(c2cc(-c3nn(C)c4ccc(OC5(C)CC5)cc34)ncn2)C[C@H](C)O1 | cell-free assay | competition with immobilised ligand | 1 µM | 94% |
| C[C@H]1CCN(c2nccc(-c3cnn4ncccc34)n2)C1 | binding | – | 1 µM | 82% |
| COc1cc(-c2cn(C3CCc4ccccc4N(CC(F)(F)F)C3=O)nn2)ccc1-n1ccc(C)n1 (stereo not shown) | cell-free assay | competition with immobilised ligand | 1 µM | 81% |
| F[C@@H]1CCN(c2nccc(-c3cnn4ncccc34)n2)C1 | binding | – | 1 µM | 100% |
| C[C@@H](c1cccc(C#N)c1)n1cc(Cl)cc(C(N)=O)c1=N | cell-free assay | competition with immobilised ligand | 1 µM | 90% |
| COc1ccnn2ncc(-c3ccnc(N(C)C)n3)c12 | binding | – | 1 µM | 100% |
| C[C@@H]1CN(c2cc(-c3n[nH]c4ccc(OC5(C)CC5)cc34)ncn2)C[C@H](C)O1 | cell-free assay | competition with immobilised ligand | 0.1 µM | 100% |
| COc1ncc2cc3ccccc3nc2c1C#N | cell-free assay | competition with immobilised ligand | 5 µM | 88% |
| O=C(c1ccc(Nc2ncc(Cl)c(-c3ccc(Cl)s3)n2)cc1)N1CCC(N2CCCC2)CC1 | binding | competition with immobilised ligand | 1 µM | 23% |
